pEC50, pIC50: −log10 of the molar value. In brackets after ≈: the same amount, converted by molar mass.
What was measured:
Bacillus mycoides = assay: Antimicrobial activity against Bacillus mycoides ATCC 11778 after 24 hrs by broth dilution method; assay type: functional; settings: ATCC 11778, 24 h
In short: (§1)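 Modified NCCLS broth dilution. A 50 µL aliquot of bacterial cells (10⁶/mL in 0.85% NaCl) was added to 1 mL Mueller-Hinton broth containing compound over a 0.1–100 range.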

Raji [1] = assay: Inhibition of 12-O-tetradecanoylphorbol-13-acetate-induced EBV-early antigen activation in human Raji cells assessed as EA induction at 500 molar ratio after 48 hrs by immunofluorescence technique relative to 12-O-tetradecanoylphorbol-13-acetate; assay type: cell-based; design: scale not given: the % may be the effect or the level left; settings: human gammaherpesvirus 4
In short: (§2)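 Raji cells were incubated for 48 h at 37 °C in medium with n-butyric acid (4 mM), TPA (32 pmol) and graded amounts of test compound. Smears were stained for EBV-EA by indirect immunofluorescence, and positive cells were counted among at least 500 cells. Assays were run in triplicate. Activity was expressed relative to the n-butyric acid plus TPA control, set as 100%.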

Pseudomonas aeruginosa = assay: Antimicrobial activity against Pseudomonas aeruginosa NBRC13275 after 24 hrs by broth dilution method; assay type: functional; settings: NBRC13275, 24 h; in short: as §1
Paecilomyces variotii [2] = assay: Antimicrobial activity against Paecilomyces variotii NBRC4855 after 3-5 days by broth dilution method; settings: NBRC4855, 3-5 days
[3] = Cytotoxicity against human Raji cells assessed as cell viability at 1000 molar ratio after 48 hrs by trypan blue staining; assay type: cell-based; settings: read-out: Activity
In short: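 Raji cells were exposed for 48 h at 37 °C to n-butyric acid (4 mM), TPA (32 pmol) and test compound, as in the EBV-EA induction setup. Viability of the treated cells was then measured by trypan blue staining.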

Naganishia albida = assay: Antimicrobial activity against Cryptococcus albidus NBRC0378 after 3-5 days by broth dilution method; settings: NBRC0378, 3-5 days
Candida albicans [4] = assay: Antimicrobial activity against Candida albicans NBRC1060 after 24 hrs by broth dilution method; assay type: functional; settings: NBRC1060, 24 h
Raji [5] = assay: Inhibition of 12-O-tetradecanoylphorbol-13-acetate-induced EBV-early antigen activation in human Raji cells assessed as EA induction at 10 molar ratio after 48 hrs by immunofluorescence technique relative to 12-O-tetradecanoylphorbol-13-acetate; assay type: cell-based; design: scale not given: the % may be the effect or the level left; settings: human gammaherpesvirus 4; in short: as §2
[6] = Inhibition of 12-O-tetradecanoylphorbol-13-acetate-induced EBV-early antigen activation in human Raji cells after 48 hrs by immunofluorescence technique; assay type: cell-based, human gammaherpesvirus 4; in short: as §2
Staphylococcus aureus = assay: Antimicrobial activity against Staphylococcus aureus NBRC13276 after 24 hrs by broth dilution method; assay type: functional; settings: NBRC13276, 24 h; in short: as §1
Bacillus subtilis = assay: Antimicrobial activity against Bacillus subtilis NBRC3134 after 24 hrs by broth dilution method; assay type: functional; settings: NBRC3134, 24 h; in short: as §1
Salmonella enteritidis = assay: Antimicrobial activity against Salmonella enteritidis OPS10 after 24 hrs by broth dilution method; assay type: functional, Salmonella enterica subsp. enterica serovar Enteritidis; settings: Salmonella enterica, OPS10, 24 h; in short: as §1
Raji [7] = assay: Inhibition of 12-O-tetradecanoylphorbol-13-acetate-induced EBV-early antigen activation in human Raji cells assessed as EA induction at 1000 molar ratio after 48 hrs by immunofluorescence technique relative to 12-O-tetradecanoylphorbol-13-acetate; assay type: cell-based; settings: human gammaherpesvirus 4; in short: as §2
Raji [8] = assay: Inhibition of 12-O-tetradecanoylphorbol-13-acetate-induced EBV-early antigen activation in human Raji cells assessed as EA induction at 100 molar ratio after 48 hrs by immunofluorescence technique relative to 12-O-tetradecanoylphorbol-13-acetate; assay type: cell-based; design: scale not given: the % may be the effect or the level left; settings: human gammaherpesvirus 4; in short: as §2
Saccharomyces cerevisiae [9] = assay: Antimicrobial activity against Saccharomyces cerevisiae NBRC10114 after 24 hrs by broth dilution method; assay type: functional; settings: NBRC10114, 24 h
Aspergillus fumigatus [10] = assay: Antimicrobial activity against Aspergillus fumigatus NBRC4400 after 3-5 days by broth dilution method; settings: NBRC4400, 3-5 days
Penicillium expansum [11] = assay: Antimicrobial activity against Penicillium expansum NBRC8800 after 24 hrs by broth dilution method; assay type: functional; settings: NBRC8800, 24 h
Escherichia coli = assay: Antimicrobial activity against Escherichia coli ATCC 11775 after 24 hrs by broth dilution method; assay type: functional; settings: ATCC 11775, 24 h; in short: as §1
MCF7 = assay: Antiproliferative activity against human MCF7 cells after 72 hrs by trypan blue exclusion assay; assay type: functional, cell-based; settings: MCF7, 72 h
In short: (§3)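 Cells were kept in DMEM with 10% fetal serum and exposed to four concentrations of compound for 72 h at 37 °C in humidified 5% CO₂. They were then stained with 0.25% trypan blue for 20 min, and viable cells were counted by light microscopy. IC₅₀ was derived from separate experiments run in triplicate.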

PC-3 = assay: Antiproliferative activity against human PC3 cells after 72 hrs by trypan blue exclusion assay; assay type: functional, cell-based; settings: PC-3, 72 h; in short: as §3
A549 = assay: Antiproliferative activity against human A549 cells after 72 hrs by trypan blue exclusion assay; assay type: functional, cell-based; settings: A549, 72 h; in short: as §3
Aspergillus fumigatus [12] = assay: Antimicrobial activity against Aspergillus fumigatus NBRC4400 after 24 hrs by broth dilution method; assay type: functional; settings: NBRC4400, 24 h
Candida albicans [13] = assay: Antimicrobial activity against Candida albicans NBRC1060 after 3-5 days by broth dilution method; settings: NBRC1060, 3-5 days
Paecilomyces variotii [14] = assay: Antimicrobial activity against Paecilomyces variotii NBRC4855 after 24 hrs by broth dilution method; assay type: functional; settings: NBRC4855, 24 h
Penicillium expansum [15] = assay: Antimicrobial activity against Penicillium expansum NBRC8800 after 3-5 days by broth dilution method; settings: NBRC8800, 3-5 days
Saccharomyces cerevisiae [16] = assay: Antimicrobial activity against Saccharomyces cerevisiae NBRC10114 after 3-5 days by broth dilution method; settings: NBRC10114, 3-5 days
[17] = Antiproliferative activity against human Hs888Lu cells after 72 hrs by trypan blue exclusion assay; assay type: cell-based; in short: as §3
[18] = Antiproliferative activity against human SVCT-M12 cells after 72 hrs by trypan blue exclusion assay; assay type: cell-based; settings: SVCT-M12, 72 h; in short: as §3

Structure (SMILES) | MIC (Bacillus mycoides) | Activity (Raji [1]) | viability at 48 h, 1000 molar ratio [3] | MIC (Naganishia albida) | Activity (Raji [5]) | IC50 [6] | MIC (Staphylococcus aureus) | MIC (Bacillus subtilis) | EA induction relative to TPA control (Raji [7]) | Activity (Raji [8]) | pIC50 (MCF7) | pIC50 (PC-3) | pIC50 (A549) | further results
C[C@@H](O)c1cc2c(o1)C(=O)c1c(O)cccc1C2=O | 1.56 µg/mL (≈ 6.04 µM) | 20.4% | 60% | 1.56 µg/mL (≈ 6.04 µM) | 76.3% | 201 mol ratio/32 pmol TPA | 6.25 µg/mL (≈ 24.2 µM) | 1.56 µg/mL (≈ 6.04 µM) | 4.2% | 52.5% | – | – | – | MIC (Pseudomonas aeruginosa): > 100 µg/mL; MIC (Paecilomyces variotii [2]): 50 µg/mL (≈ 194 µM); MIC (Candida albicans [4]): 25 µg/mL (≈ 96.8 µM); MIC (Salmonella enteritidis): > 100 µg/mL; MIC (Saccharomyces cerevisiae [9]): 3.13 µg/mL (≈ 12.1 µM); MIC (Aspergillus fumigatus [10]): 25 µg/mL (≈ 96.8 µM); MIC (Penicillium expansum [11]): 50 µg/mL (≈ 194 µM); MIC (Escherichia coli): > 100 µg/mL
CC1(C)CCC2=C(O1)c1ccccc1C(=O)C2=O [LAPACHONE] | – | 21.7% | 50% | – | 73.1% | 210 mol ratio/32 pmol TPA | – | – | 4.7% | 50.4% | 5.00 | 5.95 | 5.38 | –
CC(O)c1cc2c(o1)C(=O)c1c(O)cccc1C2=O (racemic) | – | 28.4% | 60% | – | 84.6% | 306 mol ratio/32 pmol TPA | – | – | 8.9% | 59% | – | – | – | –
C[C@@H]1[C@H](O)[C@@H](C)/C=C/C=C/C=C/C=C/C=C/C=C/C=C/[C@H](O[C@@H]2O[C@H](C)[C@@H](O)[C@H](N)[C@@H]2O)C[C@@H]2O[C@](O)(C[C@@H](O)C[C@@H](O)[C@H](O)CC[C@@H](O)C[C@@H](O)CC(=O)O[C@H]1C)C[C@H](O)[C@H]2C(=O)O [AMPHOTERICIN B] | – | – | – | 1.56 µg/mL (≈ 1.69 µM) | – | – | – | – | – | – | – | – | – | MIC (Aspergillus fumigatus [12]): 1.56 µg/mL (≈ 1.69 µM); MIC (Candida albicans [13]): 1.56 µg/mL (≈ 1.69 µM); MIC (Paecilomyces variotii [14]): 0.78 µg/mL (≈ 0.844 µM); MIC (Penicillium expansum [15]): 1.56 µg/mL (≈ 1.69 µM); MIC (Saccharomyces cerevisiae [16]): 0.78 µg/mL (≈ 0.844 µM)
CC(=O)c1cc2c(o1)C(=O)c1c(O)cccc1C2=O | – | 8.3% | 70% | – | 60.3% | 40.1 mol ratio/32 pmol TPA | – | – | 0% | 27.5% | 5.58 | 5.52 | 5.37 | pEC50 [17]: 4.84; pEC50 [18]: 4.93
CC1(C)S[C@@H]2[C@H](NC(=O)Cc3ccccc3)C(=O)N2[C@H]1C(=O)O [PENICILLIN G] | 1.56 µg/mL (≈ 4.67 µM) | – | – | – | – | – | 0.39 µg/mL (≈ 1.17 µM) | 0.39 µg/mL (≈ 1.17 µM) | – | – | – | – | – | –

Reference: ChEMBL document CHEMBL1152539, “Synthesis and evaluation of bioactive naphthoquinones from the Brazilian medicinal plant, Tabebuia avellanedae” (Bioorg Med Chem, 2009)
